Measurements: ChEMBL document CHEMBL4359903, “1,2,4-Oxadiazole derivatives targeting EGFR and c-Met degradation in TKI resistant NSCLC” (Eur J Med Chem, 2019)
The source made the active and inactive calls. No cut-off for these calls is given here.

What was measured:
[1] = system: PC-9; test: Antiproliferative activity against human PC9 cells harbouring EGFR delE746-A750 mutant assessed as reduction in cell viability incubated for 72 hrs by MTT assay; type: functional, cell-based; conditions: PC-9, 72 h
[2] = target: Epidermal growth factor receptor (Homo sapiens) (UniProt P00533); test: Inhibition of EGFR in wild type human A549 cells assessed as reduction in Akt phosphorylation at 0.2 to 0.6 uM incubated for 48 hrs by Western blot analysis; type: cell-based
How it was run: (§1)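 After 48 h treatment, cells were scraped and lysed in 1% SDS, 50 mM Tris-HCl pH 8.0, 10 mM EDTA with protease and phosphatase inhibitors. Lysates sonicated, protein measured by BCA, equal amounts run on SDS-PAGE and blotted to nitrocellulose. Primary antibodies (EGFR, c-Met, S473-Akt, Akt, GAPDH) used at 1:1000 overnight at 4 °C, HRP secondaries at 1:5000, ECL detection.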

[3] = system: Epidermal growth factor receptor (Homo sapiens), P00533 [L858R,T790M]; test: Induction of EGFR L858R/T790M double mutant degradation in human NCI-H1975 cells assessed as reduction in Akt phosphorylation at 0.2 to 0.6 uM incubated for 48 hrs by Western blot analysis; type: cell-based; how it was run: as §1
[4] = target: Hepatocyte growth factor receptor (Homo sapiens) (UniProt P08581); test: Induction of c-MET degradation in human NCI-H1975 cells harbouring EGFR L858R/T790M double assessed as reduction in c-Met expression at 0.2 to 0.6 uM incubated for 48 hrs by Western blot analysis; type: cell-based; how it was run: as §1
[5] = organism: Homo sapiens; test: Cell cycle arrest in human CL68 cells harbouring EGFR delE746-A750/T790M mutant assessed as increase in cells accumulation at G2/M phase at 0.4 to 0.8 uM incubated for 48 hrs by propidium iodide based flow cytometry; type: functional
How it was run: (§2)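 Cells plated at 3 × 10^5 per 6-cm dish and left overnight, then treated for 24 h and 48 h. Pellets fixed in 70% ethanol and stained with 40 µg/ml propidium iodide plus 20 µg/ml RNase A, 30 min on ice in the dark. DNA content read on a FACSCalibur flow cytometer.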

[6] = target: Hepatocyte growth factor receptor (Homo sapiens) (UniProt P08581); test: Induction of c-MET degradation in human MDA-MB-231 cells assessed as reduction in c-Met expression incubated for 48 hrs by immunoblot analysis; type: cell-based; how it was run: as §1
[7] = system: PC-9; test: Antiproliferative activity against human PC9 cells harbouring EGFR delE746-A750 mutant assessed as reduction in cell viability incubated for 48 hrs by MTT assay; type: functional, cell-based; conditions: PC-9, 48 h
How it was run: (§3)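 Cells seeded at 5000 per well in 10% FBS and left overnight, then exposed to agent or DMSO in 5% FBS for 48 h. MTT added for 1 h, dye dissolved in DMSO, absorbance read at 570 nm. Viability given as percent of vehicle control. At least three independent experiments, means ± SD.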

[8] = target: Hepatocyte growth factor receptor (Homo sapiens) (UniProt P08581); test: Induction of c-MET degradation in wild type human A549 cells assessed as reduction in c-Met expression at 0.2 to 0.6 uM incubated for 48 hrs by immunoblot analysis; type: cell-based; how it was run: as §1
[9] = system: A549; test: Antiproliferative activity against wild type human A549 cells assessed as reduction in cell viability incubated for 72 hrs by MTT assay; type: functional, cell-based; conditions: A549, 72 h
[10] = target: Hepatocyte growth factor receptor (Homo sapiens) (UniProt P08581); test: Induction of c-MET degradation in human CL68 cells harbouring EGFR delE746-A750/T790M assessed as reduction in c-Met expression at 0.2 to 0.6 uM incubated for 48 hrs by Western blot analysis; type: cell-based; how it was run: as §1
[11] = system: A549; test: Antiproliferative activity against wild type human A549 cells assessed as reduction in cell viability incubated for 48 hrs by MTT assay; type: functional, cell-based; conditions: A549, 48 h; how it was run: as §3
[12] = target: Epidermal growth factor receptor (Homo sapiens) (UniProt P00533); test: Effect on EGFR degradation in wild type human A549 cells assessed as reduction in EGFR mRNA expression at 0.2 to 0.6 uM incubated for 48 hrs by RT-PCR analysis; type: cell-based
How it was run: (§4)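 Total RNA extracted with TRIzol from H1975 and A549 cells treated at 0.2–0.6 µM. EGFR and c-Met mRNA assessed by RT-PCR.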

[13] = target: Hepatocyte growth factor receptor (Homo sapiens) (UniProt P08581); test: Effect on c-MET degradation in wild type human A549 cells assessed as reduction in c-Met mRNA expression at 0.2 to 0.6 uM incubated for 48 hrs by RT-PCR analysis; type: cell-based; how it was run: as §4
[14] = system: CL97; test: Antiproliferative activity against human CL97 cells harbouring EGFR G719A/T790M mutant assessed as reduction in cell viability incubated for 72 hrs by MTT assay; type: functional, cell-based; conditions: CL97, 72 h
[15] = system: NCI-H1975; test: Antitumor activity against human NCI-H1975 cells harbouring EGFR L858R/T790M double mutant xenografted in athymic Nude-Foxn1nu BALB/c mouse assessed as tumor growth inhibition at 150 mg/kg, po administered once daily via gavage for 20 days measured twice a week by caliper method relative to control; type: functional; conditions: 480 h, read-out: TGI
How it was run: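 Female Balb/c nude mice, 5 weeks old, injected subcutaneously in the right flank with 10^6 H1975 cells in 0.1 ml. Randomized at about 50 mm3, n = 8 per group. Gavaged once daily for 20 days with vehicle (10% DMSO/0.1% Tween 80/0.5% methylcellulose in sterile water) or 50 or 150 mg/kg. Calipers, V = width² × length × 0.52; volume and body weight twice weekly; Student's t-test.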

[16] = system: Epidermal growth factor receptor (Homo sapiens), P00533 [L858R,T790M]; test: Induction of EGFR L858R/T790M double mutant degradation in human NCI-H1975 cells assessed as change in EGFR expression at 0.2 to 0.6 uM incubated for 48 hrs by RT-PCR analysis; type: cell-based; how it was run: as §4
[17] = system: NCI-H1975; test: Cell cycle arrest in human NCI-H1975 cells harbouring EGFR L858R/T790M double mutant assessed as increase in cells accumulation at G2/M phase at 0.2 to 0.6 uM incubated for 48 hrs by propidium iodide based flow cytometry; type: functional; how it was run: as §2
[18] = system: NCI-H1975; test: Antitumor activity against human NCI-H1975 cells harbouring EGFR L858R/T790M double mutant xenografted in athymic Nude-Foxn1nu BALB/c mouse assessed as reduction in c-Met expression in tumor lysates administered once daily via oral gavage for 20 days measured on day 20 by Western blot analysis; type: functional; conditions: Neoplasm, Lysate
How it was run: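 H1975 xenografts in nude mice gavaged daily for 20 days with vehicle, 50 or 150 mg/kg. At study end mice were killed by CO2, and tumor lysates from four representative tumors per group were immunoblotted for EGFR and c-Met. Band intensities quantified by densitometry.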

[19] = system: Epidermal growth factor receptor (Homo sapiens), P00533 [G719A,T790M]; test: Induction of EGFR G719A/T790M mutant degradation in human CL97 cells assessed as reduction in EGFR expression at 0.2 to 0.6 uM incubated for 48 hrs by Western blot analysis; type: cell-based; how it was run: as §1
[20] = system: NCI-H1975; test: Antiproliferative activity against human NCI-H1975 cells harbouring EGFR L858R/T790M double mutant assessed as reduction in cell viability incubated for 48 hrs by MTT assay; type: functional, cell-based; conditions: NCI-H1975, 48 h; how it was run: as §3
[21] = Antiproliferative activity against human CL68 cells harbouring EGFR delE746-A750/T790M mutant assessed as reduction in cell viability incubated for 48 hrs by MTT assay; type: functional, cell-based; how it was run: as §3
[22] = system: CL97; test: Antiproliferative activity against human CL97 cells harbouring EGFR G719A/T790M mutant assessed as reduction in cell viability incubated for 48 hrs by MTT assay; type: functional, cell-based; conditions: CL97, 48 h; how it was run: as §3

Hepatocyte growth factor receptor (Homo sapiens), sequence (P08581 whole entry): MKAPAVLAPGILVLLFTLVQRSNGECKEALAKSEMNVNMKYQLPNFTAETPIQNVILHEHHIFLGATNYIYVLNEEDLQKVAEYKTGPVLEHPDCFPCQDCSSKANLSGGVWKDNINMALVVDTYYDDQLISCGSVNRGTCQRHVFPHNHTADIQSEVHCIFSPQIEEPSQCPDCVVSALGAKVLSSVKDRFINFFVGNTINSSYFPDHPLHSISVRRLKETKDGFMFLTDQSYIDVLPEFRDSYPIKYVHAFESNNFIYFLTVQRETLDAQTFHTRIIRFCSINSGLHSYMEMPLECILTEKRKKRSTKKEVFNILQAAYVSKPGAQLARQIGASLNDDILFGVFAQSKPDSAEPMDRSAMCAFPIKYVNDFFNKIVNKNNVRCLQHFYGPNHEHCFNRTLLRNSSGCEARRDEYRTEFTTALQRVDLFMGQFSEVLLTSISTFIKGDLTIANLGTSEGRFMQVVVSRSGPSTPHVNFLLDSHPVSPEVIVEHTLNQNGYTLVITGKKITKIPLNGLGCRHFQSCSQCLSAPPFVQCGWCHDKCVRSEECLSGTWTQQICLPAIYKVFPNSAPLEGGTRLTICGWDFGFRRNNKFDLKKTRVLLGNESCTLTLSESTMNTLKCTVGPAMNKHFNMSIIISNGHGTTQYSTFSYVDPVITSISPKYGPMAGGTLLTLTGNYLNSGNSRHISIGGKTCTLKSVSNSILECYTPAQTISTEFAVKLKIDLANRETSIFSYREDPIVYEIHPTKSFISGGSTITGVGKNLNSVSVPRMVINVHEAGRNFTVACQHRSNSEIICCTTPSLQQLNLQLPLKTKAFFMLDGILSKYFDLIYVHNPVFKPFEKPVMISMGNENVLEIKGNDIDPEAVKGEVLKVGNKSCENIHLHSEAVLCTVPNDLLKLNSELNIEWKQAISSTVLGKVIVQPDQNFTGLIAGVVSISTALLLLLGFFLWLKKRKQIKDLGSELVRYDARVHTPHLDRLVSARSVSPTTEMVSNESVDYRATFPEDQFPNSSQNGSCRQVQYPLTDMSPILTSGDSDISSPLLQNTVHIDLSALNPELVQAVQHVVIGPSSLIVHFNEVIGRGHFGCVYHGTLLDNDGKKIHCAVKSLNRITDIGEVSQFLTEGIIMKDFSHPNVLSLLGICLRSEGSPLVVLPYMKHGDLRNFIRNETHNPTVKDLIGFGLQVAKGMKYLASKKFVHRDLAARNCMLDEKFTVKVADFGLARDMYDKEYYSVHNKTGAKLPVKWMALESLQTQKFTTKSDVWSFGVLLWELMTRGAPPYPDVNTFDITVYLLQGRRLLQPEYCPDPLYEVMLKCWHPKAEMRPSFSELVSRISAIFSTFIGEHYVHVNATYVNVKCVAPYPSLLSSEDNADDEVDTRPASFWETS

**Q.** With O=C(Nc1cccc(-c2nc(-c3ccc(NC(=O)c4cccnc4)cc3Cl)no2)c1)Nc1ccc(NC(=O)C2CC2)c(C(F)(F)F)c1 as the compound, how does the IC50 [1] read?
**A.** The IC50 was 500 nM.

**Q.** What about the Activity [2] of the same compound?
**A.** Its Activity is “Active”.

**Q.** And the Activity [3]?
**A.** The Activity was “Active”.

**Q.** And the Activity [4]?
**A.** Its Activity is “Active”.

**Q.** And the Activity [5]?
**A.** Its Activity is “Active”.

**Q.** And the Activity [6]?
**A.** Its Activity is “Active”.

**Q.** And the IC50 [7]?
**A.** Its IC50 is 600 nM.

**Q.** And the Activity [8]?
**A.** Its Activity is “Active”.

**Q.** And the IC50 [9]?
**A.** Its IC50 is 200 nM.

**Q.** What about the Activity [10] of the same compound?
**A.** Its Activity is “Active”.

**Q.** What about the IC50 [11] of the same compound?
**A.** The IC50 was 300 nM.

**Q.** And the Activity [12]?
**A.** Its Activity is “inactive”.

**Q.** What about the Activity [13] of the same compound?
**A.** The Activity was “inactive”.

**Q.** And the IC50 [14]?
**A.** Its IC50 is 500 nM.

**Q.** What about the inhibition in vivo at 150 mg/kg [15] of the same compound?
**A.** Its inhibition in vivo at 150 mg/kg is 60%.

**Q.** What about the Activity [16] of the same compound?
**A.** The Activity was “inactive”.

**Q.** And the Activity [17]?
**A.** The Activity was “Active”.

**Q.** And the Activity [18]?
**A.** Its Activity is “Dose-dependent effect”.

**Q.** What about the Activity [19] of the same compound?
**A.** The Activity was “Active”.

**Q.** What about the IC50 [20] of the same compound?
**A.** Its IC50 is 300 nM.

**Q.** What about the IC50 [21] of the same compound?
**A.** Its IC50 is 500 nM.

**Q.** And the IC50 [22]?
**A.** The IC50 was 600 nM.
